Data taken from ChEMBL document CHEMBL1127326, “Antitumor agents. 148. Synthesis and biological evaluation of novel 4 beta-amino derivatives of etoposide with better pharmacological profiles” (1994).
“And” between values parts separate entries of the source, which are not always exact repeats. Equal entries are not always repeated.

Assays:
[1] = target: T1, DNA topoisomerase II (Homo sapiens) (UniProt P11388+Q02880); experiment: 50% inhibition of human DNA topoisomerase II; type: protein assay
Tumor Cell line [2] = experiment: Drug molar concentration required to inhibit 50% of human tumor cell growth; type: functional
Summary of the method: (§1)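 NCI panel of 54 human tumor lines from eight cancer types, mostly seeded at 20 000 cells/well. Cells were preincubated 24 h without drug, then exposed to five 10-fold dilutions for 48 h, fixed and stained with sulforhodamine B, and read spectrophotometrically. Versus control, GI50 (50% growth inhibition), TGI (0% growth) and LC50 (−50% growth) were calculated; mean graph midpoints average all lines.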

KB [3] = experiment: Cytotoxicity against KB cells after a 3 day incubation; type: functional, Homo sapiens; conditions: read-out: ID50 (the source's name)
Summary of the method: (§2)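 KB cells (parental ATCC line and resistant variants) exposed to drug at five concentrations […] for 3 days. ID50 is the concentration giving 50% reduction in cell number, derived from the degree of inhibition at the five concentrations.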

KB [4] = experiment: 50% reduction in the number of KB 7D (topoisomerase II, aMDR) resistant variant; type: functional, Homo sapiens; conditions: read-out: ID50 (the source's name); summary of the method: as §2
KB [5] = experiment: 50% reduction in the number of KB ATCC cells; type: functional; conditions: Homo sapiens, read-out: ID50 (the source's name); summary of the method: as §2
Tumor Cell line [6] = experiment: Drug concentration required to inhibit total cell growth; type: functional, Homo sapiens; conditions: read-out: Log TGI (converted); summary of the method: as §1
Tumor Cell line [7] = experiment: Drug concentration required to cause 50% cell death; type: functional, Homo sapiens
Summary of the method: (§3)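 NCI in vitro panel of 54 human tumor cell lines from eight cancer types, mostly seeded at 20 000 cells/well and preincubated 24 h without drug. Five 10-fold dilutions were then added for a further 48 h. Cells were fixed in situ and stained with sulforhodamine B, and bound dye was read spectrophotometrically. LC50 (−50% growth versus control) was taken from five-point dose-response curves and reported as the log10 mean-graph midpoint across lines.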

KB [8] = experiment: 50% reduction in the number of KB V20C resistant variant; type: functional, Homo sapiens; conditions: read-out: ID50 (the source's name); summary of the method: as §2
Tumor Cell line [9] = experiment: 50% of human tumor cell growth; type: functional; summary of the method: as §1
[10] = target: T1, DNA topoisomerase II (Homo sapiens); experiment: inhibition of human DNA topoisomerase II; type: protein assay
Nucleic Acid = experiment: Percentage inhibition of cellular protein-DNA complex formation; type: functional; conditions: Homo sapiens
KB [11] = experiment: Inhibitory dose value is the concentration which affords 50% reduction in the number of KB ATCC cells; type: functional; conditions: Homo sapiens, read-out: ID50 (the source's name); summary of the method: as §2
[12] = target: T1, DNA topoisomerase II (Homo sapiens); experiment: 50% inhibition of human DNA topoisomerase II was measured; type: protein assay
Tumor Cell line [13] = experiment: LC 50 is the concentration required to cause 50% cell death; type: functional; conditions: Homo sapiens, read-out: Log LC50 (the source's name) (converted); summary of the method: as §3

Compound: COc1cc([C@@H]2c3cc4c(cc3[C@@H](NCCN3CCOCC3)[C@H]3COC(=O)[C@H]23)OCO4)cc(OC)c1O
- ID50 [1]: 50000 nM

Compound: COc1cc([C@@H]2c3cc4c(cc3[C@@H](NCCN(C)C)[C@H]3COC(=O)[C@H]23)OCO4)cc(OC)c1O
- GI50 (Tumor Cell line [2]; Homo sapiens, Tumor Cell line): 155 nM
- IC50 (KB [3]; Homo sapiens, KB, 72 h): 400 nM
- IC50 (KB [4]; Homo sapiens, KB): 680 nM
- IC50 (KB [5]): 400 nM
- TGI (Tumor Cell line [6]; Homo sapiens, Tumor Cell line): 1480 nM
- LC50 (Tumor Cell line [7]; Homo sapiens, Tumor Cell line): 15100 nM
- IC50 (KB [8]; Homo sapiens, KB): 440 nM

Compound: COc1cc([C@@H]2c3cc4c(cc3[C@@H](NCCN3CCCCC3)[C@H]3COC(=O)[C@H]23)OCO4)cc(OC)c1O [listing 1 of 3 here]
- IC50 (KB [3]): 1400 nM
- TGI (Tumor Cell line [6]): 3310 nM
- LC50 (Tumor Cell line [7]): 30900 nM
- GI50 (Tumor Cell line [9]): 372 nM

Compound: COc1cc([C@@H]2c3cc4c(cc3[C@@H](NCCN3CCCCC3)[C@H]3COC(=O)[C@H]23)OCO4)cc(OC)c1O [listing 2 of 3 here]
- ID50 [10]: 50000 nM and 25000 nM
- Complex formation (Nucleic Acid): 183% and 190%

Compound: COc1cc([C@@H]2c3cc4c(cc3[C@@H](NC3CCN(Cc5ccccc5)CC3)[C@H]3COC(=O)[C@H]23)OCO4)cc(OC)c1O [listing 1 of 2 here]
- GI50 (Tumor Cell line [2]): 174 nM
- IC50 (KB [3]): 27 nM
- IC50 (KB [4]): 50 nM
- TGI (Tumor Cell line [6]): 1480 nM
- IC50 (KB [11]): 27 nM
- IC50 (KB [8]): 26 nM

Compound: COc1cc([C@@H]2c3cc4c(cc3[C@@H](NCCCN(C)C)[C@H]3COC(=O)[C@H]23)OCO4)cc(OC)c1O [listing 1 of 2 here]
- GI50 (Tumor Cell line [2]; Homo sapiens, Tumor Cell line): 550 nM
- IC50 (KB [3]): 1150 nM
- TGI (Tumor Cell line [6]; Homo sapiens, Tumor Cell line): 2820 nM
- LC50 (Tumor Cell line [7]; Homo sapiens, Tumor Cell line): 13500 nM

Compound: CCOC(=O)CC[C@H](NC(=O)c1ccc(N[C@@H]2c3cc4c(cc3[C@@H](c3cc(OC)c(O)c(OC)c3)[C@H]3C(=O)OC[C@@H]32)OCO4)cc1)C(=O)OCC
- GI50 (Tumor Cell line [2]; Homo sapiens, Tumor Cell line): 50.1 nM
- IC50 (KB [3]; Homo sapiens, KB, 72 h): < 400 nM
- TGI (Tumor Cell line [6]; Homo sapiens, Tumor Cell line): 339 nM
- ID50 [1]: 100000 nM
- LC50 (Tumor Cell line [7]; Homo sapiens, Tumor Cell line): 2880 nM
- Complex formation (Nucleic Acid): 83%

Compound: COc1cc([C@@H]2c3cc4c(cc3[C@@H](Nc3ccc(C(=O)O)cc3)[C@H]3COC(=O)[C@H]23)OCO4)cc(OC)c1O [listing 1 of 2 here]
- GI50 (Tumor Cell line [2]): 12900 nM
- TGI (Tumor Cell line [6]): 52500 nM

Compound: COc1cc([C@@H]2c3cc4c(cc3[C@@H](Nc3ccc(C(=O)O)cc3)[C@H]3COC(=O)[C@H]23)OCO4)cc(OC)c1O [listing 2 of 2 here]
- ID50 [1]: > 100000 nM
- Complex formation (Nucleic Acid): > 6.9% and 1.9%

Compound: COc1cc([C@@H]2c3cc4c(cc3[C@@H](NC3CCN(Cc5ccccc5)CC3)[C@H]3COC(=O)[C@H]23)OCO4)cc(OC)c1O [listing 2 of 2 here]
- ID50 [1]: 100000 nM
- ID50 [12]: 50000 nM

Compound: COc1cc([C@@H]2c3cc4c(cc3[C@@H](NCCN3CCCCC3)[C@H]3COC(=O)[C@H]23)OCO4)cc(OC)c1O [listing 3 of 3 here]
- GI50 (Tumor Cell line [2]; Homo sapiens, Tumor Cell line): 427 nM
- IC50 (KB [3]; Homo sapiens, KB, 72 h): 1600 nM
- TGI (Tumor Cell line [6]; Homo sapiens, Tumor Cell line): 3720 nM
- LC50 (Tumor Cell line [7]; Homo sapiens, Tumor Cell line): 36300 nM

Compound: COc1cc([C@@H]2c3cc4c(cc3[C@@H](NCCCN(C)C)[C@H]3COC(=O)[C@H]23)OCO4)cc(OC)c1O [listing 2 of 2 here]
- GI50 (Tumor Cell line [2]): 331 nM
- CC50 (Tumor Cell line [13]): 12600 nM
- IC50 (KB [4]; Homo sapiens, KB): 660 nM
- TGI (Tumor Cell line [6]): 2190 nM
